Most compounds without a hit are left out; they make up all but 2.5% or so of the library.
ABCB1 inh: human ABCB1 inhibition, ABCG2 as counter-screen; AID 1326; P08183; CCRF-Adr cells, JC-1 efflux, flow cytometry; hit rate 0.067% among 190,000; inhibition, % at 6.6 µM; in the data active means inhibition above about 40%;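 further: 0% = vehicle and 100% = reference inhibitor; higher value means more JC-1 retained so stronger ABCB1 efflux block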
ABCG2 block: blocks JC-1 efflux by human ABCG2 transporter | Q9UNQ0 | IgMXP3 cells, flow cytometry | inhibition, % at 6.6 µM | hit rate 0.1% among 190,000;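 active means inhibition above 80%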;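 further: 0% = DMSO and 100% = nicardipine control wells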
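material = IgMXP3 (ABCG2) plus far-red-tagged CCRF-Adr (ABCB1) cells | amount = 3 million cells/mL, equal mix of both lines | also added = JC-1 transporter substrate | dosing = one concentration, 6.6 µM final | schedule = 10 min at 25 °C | measured by = flow cytometric JC-1 green MFI at 530 nm | read-out basis = percent efflux inhibition, scaled nicardipine 100% to DMSO 0%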
MEKK2wt PB1 HTS: raises or lowers MEK5 binding to wildtype human MEKK2 PB1 domain. bead flow cytometry, Alexa488-MEK5 binding to MEKK2 WT; actives lie on both sides. binding response (% of control), % at 10 µM. hit rate 1.1% among 290,000; in the data active means binding response below about 67% or above about 130%
Efflux pump inh: antifungal efflux pump inhibition, Nile Red retention; hit rate 0.44% among 330,000; inhibition, % at 10 µM; S. cerevisiae Candida pump triplex;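 active means plate passing quality check with inhibition over a set limit, or well fluorescence over plate mean plus 4 SD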;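 further: Nile Red retained in pooled yeast measured as flow cytometry median fluorescence; 0% = buffer negative control and 100% = Enniatin B positive control; higher means more Nile Red kept so more efflux inhibition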
MEKK3 PB1 HTS: raises or lowers MEK5 binding to the human MEKK3 PB1 domain | Q99759 | bead-based flow cytometry, Alexa488-MEK5 binding to MEKK3; actives lie on both sides; 0 = blocked by unlabeled MEK5, 100 = vehicle | binding response (% of control), % at 10 µM | hit rate 1.4% among 290,000;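 active means binding response more than 3 SD above or below the average of its plate-row segment, actives on both sides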;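 further: Alexa488 bead fluorescence after subtracting the streptavidin-only scavenger bead signal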
MEKK2 mut-MEK5: signal of MEK5 binding to mutant human MEKK2 PB1 domain; bead flow cytometry, Alexa488-MEK5 binding to MEKK2 mutant; percent response, % at 10 µM; hit rate 0.35% among 290,000; in the data active means percent response above about 24%, passing the limit was not always enough
MEKK2wt confirm: raises or lowers MEK5 binding to wildtype human MEKK2, retest; binding response (% of control), % at 10 µM; shares compounds with MEKK3 PB1 HTS; bead flow cytometry, Alexa488-MEK5 binding to MEKK2 WT; actives lie on both sides; hit rate 2.4% among 5,900; in the data active means binding response below about 16% or above about 210%; inactive means in between
MEKK2mut-MEK5: signal of MEK5 binding to mutant human MEKK2, retest; shares compounds with MEKK3 PB1 HTS; bead flow cytometry, Alexa488-MEK5 binding to MEKK2 mutant; percent response, % at 10 µM; hit rate 2% among 5,900; in the data active means percent response mostly above about 71%, no sharp cut-off; inactive means mostly below about 38%;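 further: higher means compound restores mutant binding toward wildtype level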
MEKK3 confirm: MEKK3-MEK5 PB1 inhibition, single concentration confirmation | bead flow cytometry, Alexa488-MEK5 binding to MEKK3; hits give low values | shares compounds with MEKK3 PB1 HTS | hit rate 1.8% among 5,900 | AID 1894 | binding response (% of control), % at 10 µM;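 active means binding response below 72% of control, or above a set upper limit, though filed actives all read lower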;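 further: 100% = DMSO only wells and 0% = binding blocked by excess unlabeled MEK5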
An asterisk follows results filed as active; / = no result given; [ ] = another dose, or the depositor's remark.

SMILES	ABCB1 inh	ABCG2 block	MEKK2wt PB1 HTS	Efflux pump inh	MEKK3 PB1 HTS	MEKK2 mut-MEK5	MEKK2wt confirm	MEKK2mut-MEK5	MEKK3 confirm
CC(C)Nc1nc(NC(C)C)nc(SCC(N)=O)n1	0	2	98	0	105	3	/	/	/
C/C=C1\COC(C(=O)NCCN2CCCC2)(C(F)(F)F)C=C1C=C1CCCCC1 (stereo not drawn)	/	/	141*	0	103	17	134	14	110
CCC(c1nc2ccccc2c(=O)n1CCCn1ccnc1)N1C(=O)c2ccccc2C1=O (stereo not drawn)	2	2	85	0	77*[inhibitor]	-12	101	-2	103
c1ccc2c(c1)OC(CCCN1CCCCC1)c1ccccc1S2 (stereo not drawn)	1	1	141*	0	106	27*	138	21	107
CC(=O)c1sc(NC(=O)C(C)C)nc1C	0	0	107	0	105	5	/	/	/
CCOc1ccc(NC(=O)CSc2nc(=O)n(CCCN3CCOCC3)c3c2CCC3)cc1	/	/	/	0	/	/	/	/	/
CCc1ccc(NC(=O)CSc2nnc(CNC(=O)c3c(F)cccc3Cl)o2)cc1	1	20	3.0*[inhibitor]	0	3.0*[inhibitor]	-24	104	3	101
COC(=O)c1c(NC(=O)CN2CCN(C(=O)c3ccco3)CC2)c2cc(C)ccc2n1C	1	1	93	0	101	-2	/	/	/
Cn1cc(C2CC(c3ccccc3)=NN2C(=O)c2ccccc2)c2ccccc21 (stereo not drawn)	2	14	97	-1	90	-2	/	/	/
Cc1ccc(C(=O)NCCCN2CCN(CCCNC(=O)c3ccc(C)cc3)CC2)cc1	/	/	/	0	/	/	/	/	/
CCC(C)(C)c1ccc(OCCCC[n+]2ccccc2)c(C(C)(C)CC)c1	1	7	185*	1	109	41	199	65	110
O=C(Nc1ccc(N2CCOCC2)cc1N1CCOCC1)c1ncoc1-c1cccc(F)c1	/	/	98	0	103	-5	/	/	/
O=C(/C=C/c1ccco1)Nc1cccc2cccnc12	0	17	91	0	62*[inhibitor]	0	96	-4	100
CC1C=CCC2C(=O)N(c3ccc(OC(=O)c4ccco4)cc3)C(=O)C12 (stereo not drawn)	0	2	134	0	161*	7	111	6	106
CN(C)CCN(C(=O)c1cc(Cl)sc1Cl)c1nc2ccc(F)cc2s1	0	0	118	0	112	25	/	/	/
CCN(CC)CCN(C(=O)c1ccc(S(=O)(=O)N2CCCCC2)cc1)c1nc2cc3c(cc2s1)OCO3	2	0	127	0	132*	2	132	31	110
COc1ccc(N2C(=O)C3ON(C4SC(=S)N(C)C4(C)C)C(c4ccc(Cl)cc4)C3C2=O)cc1 (stereo not drawn)	1	2	108	0	151*	0	99	-2	98
Nc1nonc1C(=O)NCCNCc1ccccc1OCc1ccccc1F	1	4	124	0	123*	8	113	14	103
COc1ccc(N2CC(C(=O)N3CCN(c4ccccc4)CC3)CC2=O)cc1 (stereo not drawn)	/	/	103	0	100	0	/	/	/
Cc1cc(C(=O)NC(C)C2CCCO2)no1 (stereo not drawn)	0	0	102	0	97	-1	/	/	/
CCn1c(-c2cc(-c3ccccc3OC)nc3ccccc23)n[nH]c1=S	3	8	110	0	134*	1	102	9	106

Screening results: PubChem BioAssay, NMMLSC
